95 compounds from ChEMBL document CHEMBL4513216, “Probing the Open Global Health Chemical Diversity Library for Multistage-Active Starting Points for Next-Generation Antimalarials” (ACS Infect Dis, 2020) can be followed below.

This data set in a line: Toxicity liver stage against HepG2, at 10uM. The arrangement: test concentration 10 uM, cell line HepG2-A16-CD81EGFP. Conditions: human, HepG2-A16-CD81EGFP cells; read-out: INHIBITION
The class given is cell-based. In outline: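 Uninfected HepG2-A16-CD81EGFP cells, 3 × 10^3 per well, 1536-well, plated on prespotted compound at 10 μM final, parasite-free screening media added to match infected plates; puromycin 10 μM positive, DMSO 0.5% negative; run in parallel with 48 h PbLuc assay at 37 °C, 5% CO2; viability by CellTiter-Glo luminescence, normalized to controls.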
On to `CC(C)(C)NC(=O)N1CCN(Cc2cccnc2)CC1`, for which the cytotoxicity at 10 µM came out at 10.3%.
With `CCN(CC)C(=O)c1ccc(NC(=O)CNc2ccc(F)cc2Cl)cc1` the figure was -5.31%.
Consider `CS(=O)(=O)NCC(=O)NC1CCc2nccn2C1` (stereo not given), for which the cytotoxicity at 10 µM is 16.2%.
With `CCC(C)(C)NC(=O)C[S+]([O-])Cc1csc(C2CCCC2)n1` (stereo not given) the figure was -41.3%; with `CCc1nnc(CN2CCN(c3cccc(OC)c3)C(=O)C2)o1`, 18.4%.
The result for `O=C(c1ccc(O)cn1)N1CCOC(Cc2cccc(C(F)(F)F)c2)C1` (stereo not given) reads 5.08%.
With `COc1ncccc1C(=O)NC1CCOc2ccccc21` (stereo not given) the figure was -6.25%; with `O=C(CCCc1cn[nH]c1)N1C[C@@H](CN2CCOCC2)[C@@H](CO)C1`, -15.8%; with `CCC(=O)NC1CCN(c2cccc(CC)c2)CC1`, -4.16%.
Take `Cc1ccc(-n2ncc3c2CCCC3N)cc1C` (stereo not given): the cytotoxicity at 10 µM was -1.97%.
Consider `CCC(C)N(Cc1ccncc1)Cc1ccc(-n2cccn2)cc1` (stereo not given), for which the cytotoxicity at 10 µM is -48.3%.
As for `Cc1nn(C)c2cn(C(C)C(=O)NCc3ccccn3)nc12` (stereo not given), the cytotoxicity at 10 µM worked out at 11.1%.
For `CN(C)Cc1cnc(C2CCN(C(=O)c3ccc(F)cc3)C2)[nH]1` (stereo not given), the cytotoxicity at 10 µM is -1.92%.
On to `COc1ccc(NC(=O)N(C)Cc2ccc(Br)o2)cn1`, for which the cytotoxicity at 10 µM was determined as 12%.
The result for `CC(=O)N1CCC2(CCCN(S(=O)(=O)c3ccccc3)C2)C1` (stereo not given) reads 0.169%; that for `COC(=O)c1cccc(C(=O)N2CCCCC2CCn2ccnc2C)c1` (stereo not given), 14.5%.
For the compound `CC(C)c1nc(C2CCCN2c2cnc3ccccc3n2)no1` (stereo not given), the cytotoxicity at 10 µM was -3.13%.
On to `O=C1CN(C(=O)CCn2c(C(F)(F)F)cc3cccnc32)CCN1`, for which the cytotoxicity at 10 µM was -13%.
With `CCn1c(=O)c2cc(S(N)(=O)=O)ccc2n(CC)c1=O` the figure was -13.4%.
Regarding `Cc1ccc(S(=O)(=O)N2C[C@H]3C[C@H](NC(=O)c4ccn(C)n4)[C@H]3C2)cc1`, the cytotoxicity at 10 µM was -1.11%.
For `CCc1ccc(NC(=O)Nc2c(O)oc3ccccc3c2=O)cc1`, the cytotoxicity at 10 µM was 5.95%.
Regarding `CC(O)CN1CCN(Cc2coc(-c3ccccc3Cl)n2)CC1` (stereo not given), the cytotoxicity at 10 µM is -4.73%.
`CC(C)OCCOCc1cccc(NC(=O)NCc2ccncc2)c1`: the cytotoxicity at 10 µM was -12%.
As for `CC(NC(=O)c1ccoc1)c1ccc2c(c1)CCC(=O)N2` (stereo not given), the cytotoxicity at 10 µM is -1.36%.
With `CCOc1cccc2c1OCC(=O)N(c1ccc3c(c1)OCCO3)C2` the figure was 13.1%; with `c1cc(C[C@H]2[C@H](N3CCOCC3)CCN2Cc2ccoc2)ccn1`, 10.2%.
As to `CCC(Nc1cccc(OC)c1)C(=O)NCc1ccc2c(c1)OCO2` (stereo not given), the cytotoxicity at 10 µM is -1.11%.
With `Cc1nc2c(c(N(C)C)n1)CCN(C(=O)c1sccc1S(N)(=O)=O)C2`, the cytotoxicity at 10 µM is -2.29%.
Regarding `CSCC(CCO)NC(=O)Nc1cccc(Br)c1` (stereo not given), the cytotoxicity at 10 µM is -7.69%.
`CCOc1cc(C(=O)N(C)C)ccc1NC(=O)C(C)c1ccsc1` (stereo not given): the cytotoxicity at 10 µM stood at 5.61%.
With `Cc1ccc(-c2cc(CNCCn3cc(C)cn3)on2)cc1` the figure was -7.22%; with `Cc1cc(CC(=O)NCC(O)c2ccc(OC(F)F)cc2)n[nH]1` (stereo not given), -0.988%.
For the compound `Cc1nn(C)cc1CN1CCCCCC1c1ccc(Cl)cc1` (stereo not given), the cytotoxicity at 10 µM was determined as 4.93%.
With `Cc1cccc(CO[C@@H]2CC[C@H]3[C@H]2OCCN3Cc2ccoc2)n1`, the cytotoxicity at 10 µM is -109%.
On to `O=C([C@@H]1CC[C@@H]2[C@@H](CCN2c2ccncn2)O1)N1CCCCO1`, for which the cytotoxicity at 10 µM turned out to be 3.13%.
Take `CC(C)c1noc(CS(=O)(=O)CC(=O)NCc2cccs2)n1`: the cytotoxicity at 10 µM came to 2.71%.
With `COc1ccccc1OC1CCN(c2ccncc2)CC1`, the cytotoxicity at 10 µM worked out at 3.33%.
On to `CN(Cc1nc2ccccc2[nH]1)C(=O)CN(C)c1ccccc1`, for which the cytotoxicity at 10 µM was -2.46%.
With `Cc1ccc(Br)cc1C(=O)Nc1cc(C(N)=O)n(C)c1`, the cytotoxicity at 10 µM was 1.41%.
With `Clc1ccc(-n2cnnc2CCCN2CCOCC2)cc1` the figure was 5.52%; with `Cc1ccc(-c2cc(N)c(=O)n(CC(=O)NC3CCCCC3)n2)s1`, 2.98%.
Turning to `O=S(=O)(NCc1ccccc1)Nc1ccc(-n2ccnc2)cc1`, the cytotoxicity at 10 µM came out at 7.03%.
Regarding `CC(NCc1cccn1C)c1noc(-c2ccc(Cl)cc2)n1` (stereo not given), the cytotoxicity at 10 µM came to 5.07%.
In the case of `O=C(NCCNc1cc(N2CCCC2)cnn1)Nc1ccccc1F`, the cytotoxicity at 10 µM was -0.367%.
The result for `Cc1ncc(C(=O)N2C[C@H](CO)C[C@H](CN3CCOCC3)C2)c(=O)[nH]1` reads -10.4%.
Turning to `Cc1nc(N(C)C/C=C/c2ccccc2)c2cnn(C)c2n1`, the cytotoxicity at 10 µM was determined as 0.0448%.
As for `COc1ccc(-n2nc(C(C)C)nc2COC(C)C)cc1`, the cytotoxicity at 10 µM was found to be 1.56%.
Consider `O=C(N1CCOCC1)[C@@]12CCO[C@@H]1CCN(Cc1cccc(F)c1)C2`, for which the cytotoxicity at 10 µM amounted to 10.8%.
Regarding `CCCNC(=O)Nc1ccc2c(c1)N(S(=O)(=O)CC)CC2`, the cytotoxicity at 10 µM is 1.97%.
For `N#Cc1ccc(S(=O)(=O)Nc2ccccc2C#N)cn1`, the cytotoxicity at 10 µM is -2.93%.
As for `CC(C)CN1CC[C@@H]2[C@@H]1CCN2C(=O)N(C)C`, the cytotoxicity at 10 µM is -0.88%.
`OC1(CNc2ccc(Br)cn2)CCSCC1`: the cytotoxicity at 10 µM was 5.63%.
For the compound `Cc1ccnc2c1NC(=O)CN2C(=O)CCC(F)(F)F`, the cytotoxicity at 10 µM was -15%.
Take `O=C(NCC(=O)N1CCCc2ccccc21)c1c(O)cc(F)cc1F`: the cytotoxicity at 10 µM was 28.6%.
The result for `CN(Cc1cccc2ncccc12)C(=O)CCn1ccc(=O)[nH]c1=O` reads -134%; that for `Nc1nc2c(c(N3CCC(CCn4cccn4)CC3)n1)CCNCC2`, -4.17%.
`CN(C)C(=O)c1ccc(CNC(=O)NCCN(C)C2CCCC2)cc1`: the cytotoxicity at 10 µM is -5.58%.
The result for `COCCN1CCC2(CC1)CC(N1CCOCC1)c1cc(C)ccc12` (stereo not given) reads -106%.
Take `CCS(=O)(=O)N(C)CCCNC(=O)c1cc(Cl)cc2cccnc12`: the cytotoxicity at 10 µM was 15%.
As for `Cc1nccn1[C@@H]1CC[C@@H](NC(=O)CCOc2ccccc2)[C@H]1O`, the cytotoxicity at 10 µM was -12.7%.
With `CN(Cc1cn2c(n1)CN(C(=O)c1ccc[nH]1)CC2)Cc1ccco1` the figure was -3.55%; with `CNS(=O)(=O)CC(=O)N1CC2(CCCC2)c2c(F)cccc21`, -1.21%.
Take `Cc1cnn(C2CCCN(C(=O)CCc3nccs3)C2)c1` (stereo not given): the cytotoxicity at 10 µM is -4.49%.
In the case of `Cc1ccc(N2CCC3(CC2)CC(OCC(C)C)C3)nn1`, the cytotoxicity at 10 µM is -121%.
With `O=C(CN1CCCCCC1)NCCSc1cnn[nH]1` the figure was -7.15%.
As for `c1ccc(COC2C[C@@H]3CN(Cc4cccnc4)C[C@@H]3C2)cc1` (stereo not given in full), the cytotoxicity at 10 µM turned out to be 2.92%.
With `Cc1csc(C2CCCN(C(=O)Cn3ccccc3=O)C2)n1` (stereo not given) the figure was -5.68%.
Consider `COc1ccc(CNC(C)Cn2cccn2)cc1OC` (stereo not given), for which the cytotoxicity at 10 µM is -0.966%.
For the compound `CCc1nc2n(n1)CC(NCCC(=O)Nc1cc(C)on1)CC2` (stereo not given), the cytotoxicity at 10 µM was -10%.
Consider `CN(C)c1cc(C(=O)N2CCCC2c2cnn(C)c2)ccn1` (stereo not given), for which the cytotoxicity at 10 µM is -1.39%.
Consider `Cc1cc(CC(C)NC(=O)c2cccc(CC3CCNCC3)c2)[nH]n1` (stereo not given), for which the cytotoxicity at 10 µM turned out to be 11.1%.
In the case of `O=C(c1ccsc1)N1C[C@H]2CN(Cc3cccnc3)C(=O)[C@H]2C1`, the cytotoxicity at 10 µM is -5.15%.
Consider `CC(C)COc1ccccc1CN(C)C(=O)c1cc(=O)[nH]c(=O)[nH]1`, for which the cytotoxicity at 10 µM came out at 2.05%.
With `Cn1cnnc1C1CCCN(Cc2nc(Cc3ccccc3)no2)C1` (stereo not given), the cytotoxicity at 10 µM is -4.29%.
Take `Cc1nc(N(C)C)nc2c1COCC21CCN(CC2CC2)C1` (stereo not given): the cytotoxicity at 10 µM was -8.94%.
For the compound `CS(=O)(=O)N1CC2(CCCN2Cc2ccc(Cl)cc2)Cc2ccccc21` (stereo not given), the cytotoxicity at 10 µM was 17%.
`O=C(c1ccsc1)N1C[C@@H]2OCCN(CCN3CCCC3)[C@@H]2C1`: the cytotoxicity at 10 µM is -73.7%.
Regarding `Cc1ncc2c(n1)CN(CC(=O)Nc1ccncc1)CC2`, the cytotoxicity at 10 µM was -8.7%.
In the case of `COc1c(C2CCCN2C(=O)c2ccc3c(c2)OCO3)c(C)nn1C` (stereo not given), the cytotoxicity at 10 µM is -13.4%.
The result for `CNC(=O)[C@H]1C[C@@H]2CCN(Cc3ccc4c(c3)OCO4)C[C@@H]2O1` reads 5.79%.
As to `CCNc1ncc(CN2C[C@@H]3CC[C@H]2CN(C(=O)C2CCC2)C3)cn1`, the cytotoxicity at 10 µM was 6.29%.
As for `c1coc(CNCC2Cn3nncc3CO2)c1` (stereo not given), the cytotoxicity at 10 µM is -92.5%.
With `Cc1nc(Nc2nnc(C)s2)cc(C2CCCN2c2ccncn2)n1` (stereo not given) the figure was -14.3%.
`CC(C)C(N)CNS(=O)(=O)Cc1cccc2cccnc12` (stereo not given): the cytotoxicity at 10 µM was -9.32%.
Consider `CN(C)C(=O)N[C@H]1CN(C2CCOCC2)[C@@H]2CCCO[C@H]12`, for which the cytotoxicity at 10 µM is -1.86%.
As for `CC(c1nc(C2CC2)no1)N1CCN(Cc2cccnc2)CC1` (stereo not given), the cytotoxicity at 10 µM was -6.18%.
With `Cn1cc(N2CCN(c3ccc(C#N)cc3F)CC2=O)cn1` the figure was -2.14%.
Take `Cc1cnc(CN(C)C2CCN(CCCc3ccccc3)C2)o1` (stereo not given): the cytotoxicity at 10 µM is -4.02%.
Consider `CCc1nnc2sc(-c3cc(C(C)C)n[nH]3)nn12`, for which the cytotoxicity at 10 µM is -7.37%.
For the compound `c1csc(CN(Cc2ccsc2)CC2CCCO2)n1` (stereo not given), the cytotoxicity at 10 µM was -1.32%.
On to `c1ccc(CN2CCN3C[C@H](Oc4cccnc4)C[C@H]3C2)nc1`, for which the cytotoxicity at 10 µM is 6.59%.
With `Cc1nnc(N2CC[C@H]3C[C@@H](C(=O)NC4CCCC4)O[C@H]3C2)s1`, the cytotoxicity at 10 µM came to 6.69%.
For the compound `CC(c1c(F)cccc1F)N1CCN(Cc2nccn2C)CC1` (stereo not given), the cytotoxicity at 10 µM is -13.6%.
With `CC1CCN(c2ncc(-c3ccccc3F)c(-c3nccn3C)n2)CC1`, the cytotoxicity at 10 µM was found to be 27.1%.
The result for `COc1ccc(C(C)NC(=O)C2CCN(S(C)(=O)=O)CC2)cc1C` (stereo not given) reads -7.5%.
